Drawing on ChEMBL document CHEMBL3286396, “Discovery and Synthesis of C-Nucleosides as Potential New Anti-HCV Agents” (ACS Med Chem Lett, 2014), this text covers EC50, CC50 and IC50 for eight compounds.

pEC50, pIC50: −log10 of the molar value.

Data set [1] has as its system Hepatitis C virus. The data set is described as follows: Antiviral activity against Hepatitis C virus genotype 1b infected in human HuH7 cells assessed as inhibition of subgenomic replicon RNA replication after 72 hrs by luciferase reporter assay. In kind it is functional, cell-based, Hepacivirus hominis. The settings on record: Huh-7, 72 h. On the technique in general: Replicon systems follow genome replication, usually without infectious particles.

The nature of data set [2]: Cytotoxicity against human HuH7 cells by MTT assay. Format: cell-based, Huh-7. In short, it runs like this: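 Huh-7-derived HCV replicon cell lines were used, with MTT as the vital dye read-out.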
A short description of data set [3]: Inhibition of N-terminal His6-tagged Hepatitis C virus genotype 1b isolate Con1 NS5B RNA-dependent RNA polymerase activity by plate reader analysis.
The subject of data set [4] is Hepatitis C virus. Nature of the data set: Antiviral activity against Hepatitis C virus assessed as inhibition of subgenomic replicon RNA replication. In kind it is functional, organism-based, Hepacivirus hominis.
Data set [5] deals with T1, DNA polymerase alpha catalytic subunit (Homo sapiens, UniProt P09884).
T1 sequence (P09884 whole entry): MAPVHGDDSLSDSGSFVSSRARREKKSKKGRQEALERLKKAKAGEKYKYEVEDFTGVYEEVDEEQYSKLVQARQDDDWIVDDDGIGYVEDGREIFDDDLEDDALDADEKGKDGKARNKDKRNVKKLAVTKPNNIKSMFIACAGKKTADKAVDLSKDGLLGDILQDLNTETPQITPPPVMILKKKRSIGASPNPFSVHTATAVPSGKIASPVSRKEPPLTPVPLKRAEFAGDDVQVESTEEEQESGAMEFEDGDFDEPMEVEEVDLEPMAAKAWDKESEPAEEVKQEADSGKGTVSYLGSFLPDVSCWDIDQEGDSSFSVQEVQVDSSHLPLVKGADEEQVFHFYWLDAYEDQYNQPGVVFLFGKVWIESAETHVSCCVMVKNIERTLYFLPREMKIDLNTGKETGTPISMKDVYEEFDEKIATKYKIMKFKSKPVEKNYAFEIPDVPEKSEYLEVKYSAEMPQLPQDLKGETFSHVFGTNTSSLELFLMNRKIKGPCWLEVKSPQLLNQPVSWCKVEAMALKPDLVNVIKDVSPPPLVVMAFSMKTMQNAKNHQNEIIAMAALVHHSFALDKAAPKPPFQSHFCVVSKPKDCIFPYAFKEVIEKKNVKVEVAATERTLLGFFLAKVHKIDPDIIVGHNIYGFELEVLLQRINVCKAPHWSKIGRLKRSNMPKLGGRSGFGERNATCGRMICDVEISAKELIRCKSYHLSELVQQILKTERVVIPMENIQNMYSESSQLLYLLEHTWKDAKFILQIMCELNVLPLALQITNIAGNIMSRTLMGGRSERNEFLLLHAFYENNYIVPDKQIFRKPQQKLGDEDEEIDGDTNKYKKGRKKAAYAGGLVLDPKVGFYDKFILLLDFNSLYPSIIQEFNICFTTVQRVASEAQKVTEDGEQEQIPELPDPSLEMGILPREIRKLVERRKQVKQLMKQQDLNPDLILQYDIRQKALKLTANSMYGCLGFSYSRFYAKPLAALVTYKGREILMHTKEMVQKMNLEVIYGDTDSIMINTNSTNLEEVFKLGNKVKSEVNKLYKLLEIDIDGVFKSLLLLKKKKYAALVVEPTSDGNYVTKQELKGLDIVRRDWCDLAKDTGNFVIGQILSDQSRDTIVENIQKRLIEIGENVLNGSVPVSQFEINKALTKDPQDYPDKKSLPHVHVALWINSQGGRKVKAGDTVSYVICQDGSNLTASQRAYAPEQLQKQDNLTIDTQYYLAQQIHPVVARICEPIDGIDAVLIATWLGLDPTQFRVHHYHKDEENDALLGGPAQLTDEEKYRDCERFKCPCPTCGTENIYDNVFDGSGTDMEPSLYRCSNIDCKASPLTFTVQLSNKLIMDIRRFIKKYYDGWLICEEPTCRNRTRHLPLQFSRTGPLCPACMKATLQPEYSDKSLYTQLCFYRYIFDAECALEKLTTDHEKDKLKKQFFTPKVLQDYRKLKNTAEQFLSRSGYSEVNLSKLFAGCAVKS
Nature of the data set: Inhibition of human DNA polymerase alpha. In short, it runs like this:
(§1)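 The nucleoside was tested in its triphosphate form against human DNA polymerases α, β and γ.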

The target in another data set is DNA polymerase beta (Homo sapiens, UniProt P06746). Nature of the data set: Inhibition of human DNA polymerase beta. In short, it runs like this: as §1
Data set [6] addresses T2, DNA polymerase subunit gamma-1 (Homo sapiens, UniProt P54098).
T2 sequence (P54098 whole entry): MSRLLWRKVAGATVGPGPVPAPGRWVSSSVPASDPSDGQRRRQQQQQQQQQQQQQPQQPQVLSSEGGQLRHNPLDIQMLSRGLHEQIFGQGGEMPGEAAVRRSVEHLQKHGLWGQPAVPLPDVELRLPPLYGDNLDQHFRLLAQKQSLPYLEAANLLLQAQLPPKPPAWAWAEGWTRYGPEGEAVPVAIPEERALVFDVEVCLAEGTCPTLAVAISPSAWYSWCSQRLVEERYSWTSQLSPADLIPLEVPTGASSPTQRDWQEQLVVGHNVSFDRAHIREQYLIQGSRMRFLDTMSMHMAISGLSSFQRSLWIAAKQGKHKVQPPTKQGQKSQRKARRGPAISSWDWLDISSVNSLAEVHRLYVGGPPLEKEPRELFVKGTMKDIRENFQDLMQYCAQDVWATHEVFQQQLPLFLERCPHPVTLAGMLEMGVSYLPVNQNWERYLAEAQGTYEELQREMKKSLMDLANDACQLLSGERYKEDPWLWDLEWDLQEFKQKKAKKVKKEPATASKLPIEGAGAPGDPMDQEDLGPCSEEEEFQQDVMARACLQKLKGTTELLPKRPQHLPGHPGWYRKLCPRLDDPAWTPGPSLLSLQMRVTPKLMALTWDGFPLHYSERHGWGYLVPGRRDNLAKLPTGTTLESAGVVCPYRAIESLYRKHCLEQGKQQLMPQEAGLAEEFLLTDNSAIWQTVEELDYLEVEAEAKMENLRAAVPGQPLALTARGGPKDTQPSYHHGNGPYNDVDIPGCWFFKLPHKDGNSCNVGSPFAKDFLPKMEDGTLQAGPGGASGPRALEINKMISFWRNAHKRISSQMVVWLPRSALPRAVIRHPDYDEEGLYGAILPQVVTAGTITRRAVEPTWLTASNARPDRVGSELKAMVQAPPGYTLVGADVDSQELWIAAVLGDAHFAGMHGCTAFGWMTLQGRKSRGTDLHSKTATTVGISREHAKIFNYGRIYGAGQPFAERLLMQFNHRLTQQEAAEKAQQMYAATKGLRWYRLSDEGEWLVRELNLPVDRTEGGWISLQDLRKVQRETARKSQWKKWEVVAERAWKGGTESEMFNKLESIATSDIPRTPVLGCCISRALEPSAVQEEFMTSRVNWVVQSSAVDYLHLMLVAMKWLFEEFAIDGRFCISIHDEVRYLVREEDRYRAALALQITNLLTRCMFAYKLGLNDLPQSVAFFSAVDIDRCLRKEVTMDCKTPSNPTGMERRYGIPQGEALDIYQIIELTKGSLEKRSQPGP
Nature of the data set: Inhibition of human DNA polymerase gamma. In short, it runs like this: as §1

Data set [7] can be described thus: Inhibition of Hepatitis C virus NS5B RNA-dependent RNA polymerase activity. Also on record: species or system Hepacivirus hominis.

As usually defined, the pEC50 is the negative decadic logarithm of the EC50, by convention in mol/L. The CC50 is the concentration giving 50% cytotoxicity. One may read the pIC50 as the IC50 on a negative log10 scale, so that one unit is a factor of ten. As to `C[C@@]1(O)[C@H](O)[C@@H](CO)O[C@H]1c1cnc2c(N)ncnn12`, the pEC50 in the data set on Hepatitis C virus [1] is 5.89. In data set [2], the CC50 was 34000 nM. Moreover, the pIC50 in data set [3] is 6.26.
The matching figures for `C[C@@]1(O)[C@H](O)[C@@H](CO)O[C@H]1c1cnc2c(=O)[nH]c(N)nn12`: less than 4.00, greater than 100000 nM and 6.51.
As for `C[C@@]1(O)[C@H](O)[C@@H](CO)O[C@H]1n1ccc2c(O)nc(N)nc21`, the pEC50 with Hepatitis C virus [4] is less than 4.30.
On to `C[C@@]1(O)[C@H](O)[C@@H](CO)O[C@H]1c1ccc2c(=O)[nH]c(N)nn12`, for which, in the data set with Hepatitis C virus [1], the negative logarithm of the EC50 (pEC50) was less than 4.00. Moreover, the CC50 in data set [2] is greater than 100000 nM. In addition, in data set [3], the pIC50 was 6.68.
In the same order, the values of `C[C@@]1(O)[C@H](O)[C@@H](CO)O[C@H]1c1cnn2c(N)ncnc12` are less than 4.00, greater than 100000 nM and 4.48.
As to `C[C@@]1(O)[C@H](O)[C@@H](COP(=O)(O)OP(=O)(O)OP(=O)(O)O)O[C@H]1c1ccc2c(N)ncnn12`, the pIC50 (in data set [5]; on DNA polymerase beta; in data set [6]) was less than 4.00 throughout.
Take `C[C@@]1(O)[C@H](O)[C@@H](CO)O[C@H]1n1cnc2c(=O)[nH]c(N)nc21` [2'-B-METHYL-GUANOSINE]: in the data set with Hepatitis C virus [4], the pEC50 is 5.70.
As to `C[C@@]1(O)[C@H](O)[C@@H](CO)O[C@H]1n1ccc2c(N)ncnc21` [BETA-2'-C-METHYL-7-DEAZA-ADENOSINE], the pEC50 is 6.70 with Hepatitis C virus [1] and 6.52 with Hepatitis C virus [4]. This compound also had a CC50 in data set [2] greater than 100000 nM. Moreover, the figures for the pIC50 in data set [7] and in data set [3] were 7.15 and 6.70, respectively.
